Source: ChEMBL document CHEMBL4190206, “Neoclerodane Diterpenoids from Reehal Fatima, Teucrium yemense” (J Nat Prod, 2017)
Calls of active or inactive are those of the source. No cut-off for these calls is given here.

How the values were obtained:
Schistosoma mansoni [1] = experiment: Antischistosomal activity against schistosomula larval stage of Schistosoma mansoni assessed as effect on phenotype at 10 uM after 24 hrs; format: functional, organism-based
Method in brief: (§1)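 24 h cultured, mechanically transformed S. mansoni schistosomula (~120/well) in Basch medium, exposed to compound at 10 µM final (DMSO stock 1.6 mM) in 384-well format; DMSO and auranofin controls, 16 wells each. Incubated 24 h, 37°C, 5% CO2, then high-content imaging scored motility and phenotype.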

Schistosoma mansoni [2] = experiment: Antischistosomal activity against schistosomula larval stage of Schistosoma mansoni assessed as effect on motility at 10 uM after 24 hrs; format: functional, organism-based; method in brief: as §1
Pseudomonas aeruginosa = experiment: Antimicrobial activity against Pseudomonas aeruginosa assessed as inhibition of microbial growth at 0.03125 to 0.5 mg/ml measured every 20 mins for 24 hrs by spectrophotometry; format: functional, organism-based
Method in brief: (§2)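 Broth microdilution: colony suspensions grown overnight at 37°C with shaking, standardised to McFarland 0.5, inoculated at final 5 × 10^5 cfu mL^-1 into nutrient broth holding serially diluted test solution. Rifampicin (61 µM) as control; untreated wells included. 37°C, 300 rpm shaking, OD600 read every 20 min over 24 h.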

[3] = system: Mycolicibacterium smegmatis; experiment: Antimicrobial activity against Mycobacterium smegmatis assessed as inhibition of microbial growth at 0.03125 to 0.5 mg/ml measured every 20 mins for 24 hrs by spectrophotometry; format: functional, organism-based; method in brief: as §2
Escherichia coli [4] = experiment: Antimicrobial activity against Escherichia coli assessed as inhibition of microbial growth at 0.03125 to 0.5 mg/ml measured every 20 mins for 24 hrs by spectrophotometry; format: functional, organism-based; method in brief: as §2
HepG2 = experiment: Cytotoxicity against human HepG2 at <200 uM after 20 hrs by MTT assay; format: cell-based; settings: hepg2, 20 h
Method in brief: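 HepG2 seeded 2.0 × 10^4/well in modified BME with 10% FBS, L-Gln, non-essential amino acids and antibiotic/antimycotic; 24 h at 37°C, 5% CO2 before dosing at 100-0.01 µM final. After 20 h, MTT added for 4 h; formazan dissolved in DMSO:isopropanol (1:1), A570 read. 1% DMSO and 1% Triton X-100 controls; blank-corrected; three data sets.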

Candida albicans = experiment: Antimicrobial activity against Candida albicans assessed as inhibition of microbial growth at 0.03125 to 0.5 mg/ml measured every 20 mins for 24 hrs by spectrophotometry; format: functional, organism-based; method in brief: as §2
Staphylococcus aureus = experiment: Antimicrobial activity against Staphylococcus aureus assessed as inhibition of microbial growth at 0.03125 to 0.5 mg/ml measured every 20 mins for 24 hrs by spectrophotometry; format: functional, organism-based; method in brief: as §2
Escherichia coli [5] = experiment: Growth stimulation of Escherichia coli at >100 uM measured every 20 mins for 24 hrs by spectrophotometry; format: organism-based
Method in brief: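 E. coli in nutrient broth with serially diluted compound, final inoculum 5 × 10^5 cfu mL^-1. Incubated 37°C with 300 rpm shaking, OD600 read every 20 min for 24 h. Data given as OD600 percentage of no-drug control wells, mean ± error.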

| Activity (Escherichia coli [5]) | Compound | Activity (Schistosoma mansoni [1]) | Activity (Schistosoma mansoni [2]) | Activity (Pseudomonas aeruginosa) | Activity [3] | Activity (Escherichia coli [4]) | Activity (HepG2) | Activity (Candida albicans) | Activity (Staphylococcus aureus) |
| --- | --- | --- | --- | --- | --- | --- | --- | --- | --- |
|  | C[C@@H]1C[C@@]2(O)OC[C@]3(O)[C@H]2[C@H](CC[C@@H]3O)[C@@]12C[C@@H](c1ccoc1)OC2=O | inactive | inactive | inactive | inactive | inactive | Non-Toxic | inactive | inactive |
| Dose-dependent effect | CC(=O)OC[C@]1(CC(O)c2ccoc2)[C@H](C)C[C@H](O)[C@]2(COC(C)=O)[C@@H]1CC[C@H](O)[C@]21CO1 (stereo partly drawn) | inactive | inactive | inactive | inactive | inactive | Non-Toxic | inactive | inactive |
|  | CC(=O)OC[C@@]12[C@@H]3CC[C@H](O)[C@]1(O)CO[C@]2(O)C[C@@H](C)[C@]31C[C@@H](c2ccoc2)OC1=O | inactive | inactive | inactive | inactive | inactive | Non-Toxic | inactive | inactive |
|  | C[C@@H]1C[C@H](O)[C@]23CO[C@](O)(CC[C@@H]2[C@@]12C[C@@H](c1ccoc1)OC2=O)[C@@H]3CO | inactive | inactive | inactive | inactive | inactive | Non-Toxic | inactive | inactive |
|  | C[C@@H]1C[C@@]2(O)OC[C@@]3(O)[C@@H](O)CC[C@@H]4[C@]1(CC(O)c1ccoc1)C(=O)OC[C@]423 (stereo partly drawn) | inactive | inactive | inactive | inactive | inactive | Non-Toxic | inactive | inactive |
|  | C[C@@H]1CC(=O)[C@@H]2[C@H](CC[C@H](O)[C@]2(O)COC(=O)c2ccc(O)cc2)[C@@]12C[C@@H](c1ccoc1)OC2=O | inactive | inactive | inactive | inactive | inactive | Non-Toxic | inactive | inactive |
| Dose-dependent effect | CC(=O)OC[C@]1(CCC2=CC(O)OC2=O)[C@H](C)C[C@H](O)[C@]2(COC(C)=O)[C@@H]1CC[C@H](O)[C@]21CO1 (stereo partly drawn) | inactive | inactive | inactive | inactive | inactive | Non-Toxic | inactive | inactive |
